Results: ChEMBL document CHEMBL5252539, “In vitro biological evaluation of new antimycobacterial salicylanilide-tuftsin conjugates” (Eur J Med Chem, 2017)
Converted amounts (≈) assume the structure as drawn. The source made the active and inactive calls. The calls are words filed in the database; no cut-off is given here. *1 amine or outer side, *2 acyl side, *3 side chain or, on linkers, in order; H or OH if unused. Where a SMILES comes first, the peptide text is derived from it. [ ]: non-standard residue; d: D form. The star is where a group is joined. X1 = C/C(=N\OCC(=O)[*:2])c1ccc(N[*:1])cc1; Benzoyl(5-Br-2-OH) = O=C(c1cc(Br)ccc1O)*; Palmitoyl = CCCCCCCCCCCCCCCC(=O)*; Decanoyl = CCCCCCCCCC(=O)*

What was measured:
[1] = tested on: Mycobacterium tuberculosis; test: Antimycobacterial activity against Mycobacterium tuberculosis H37Rv ATCC 27294 assessed as reduction in colony forming unit after 28 days by serial dilution method; type: functional, organism-based; conditions: time 28.0 day
Outline: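 After the 4-week MIC incubation in Sula semisynthetic medium (pH 6.5), growth inhibition confirmed by plating on Löwenstein-Jensen solid medium and counting colony forming units.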

[2] = tested on: Mycobacteroides abscessus; test: Antimycobacterial activity against Mycobacterium abscessus ATCC 19977 assessed as reduction in colony forming unit after 7 days by serial dilution method; type: functional, organism-based; conditions: time 7.0 day
Outline: (§1)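 MIC determined in Sula semisynthetic medium, pH 6.5, 1 week incubation. Growth inhibition confirmed by plating on Löwenstein-Jensen solid medium and counting CFU. Bacteria inoculated without drug served as growth control.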

[3] = tested on: Mycobacterium tuberculosis; test: […] antimycobacterial activity against Mycobacterium tuberculosis H37Rv ATCC 27294 infected in human MONO-MAC-6 cells assessed as reduction in colony forming unit at 125 uM for 6 days by colony counting based analysis; type: functional, organism-based; conditions: time 6.0 day
Outline: (§2)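 MonoMac6 monolayers infected with H37Rv, then treated with compound at 125 or 250 µM for 3 days. Treatment repeated with fresh compound solution for another 3 days. Intracellular bacteria quantified as CFU against untreated infected cells.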

[4] = tested on: Mycobacterium tuberculosis; test: […] antimycobacterial activity against Mycobacterium tuberculosis H37Rv ATCC 27294 infected in human MONO-MAC-6 cells assessed as reduction in colony forming unit at 250 uM for 6 days by colony counting based analysis; type: functional, organism-based; conditions: time 6.0 day; outline: as §2
[5] = Stability of the compound in Sula's semisynthetic medium containing 10% DMSO assessed as free salicylanilide formation at pH 6.5 at 2 mg/ml after 4 weeks at 37 degree C by reverse phase HPLC analysis
Outline: (§3)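 Conjugate incubated in Sula semisynthetic medium (pH 6.5) at 37 °C for 4 weeks. Decomposition to free salicylanilide and 2-hydroxyacetyl-tuftsin derivative followed by analytical RP-HPLC and mass spectrometry.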

[6] = Stability of the compound in Sula's semisynthetic medium containing 10% DMSO assessed as 2-hydroxyacetyl-tuftsin derivative formation at pH 6.5 at 2 mg/ml after 4 weeks at 37 degree C by reverse phase HPLC analysis; outline: as §3
[7] = Stability of the compound in DMSO at 4 degree C at 2 mM up to 3 weeks by reverse phase HPLC analysis; type: physicochemical; conditions: 504 h, 2000 µM
Outline: (§4)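 Stability followed by analytical RP-HPLC and mass spectrometry under assay conditions: in DMSO at 4 °C over 3 weeks, in serum-free RPMI-1640 at 37 °C over 1 week, and in complete RPMI-1640 at 37 °C over 1 day.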

[8] = Stability of the compound in serum free RPMI-1640 medium containing 2% DMSO at 1 mg/ml after 1 week by reverse phase HPLC analysis; conditions: time 1.0 weeks; outline: as §4
[9] = Stability of the compound in complete RPMI-1640 medium containing 2% DMSO at 1 mg/ml after 24 hrs by reverse phase HPLC analysis; outline: as §4
[10] = Retention time of the compound by RP-HPLC analysis; type: physicochemical
Outline: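 Analytical RP-HPLC on a C18 column (5 μm, 100 Å, 4.6 × 150 mm). Eluent A 0.1% TFA in water, eluent B 0.1% TFA in acetonitrile-water 80:20. Gradient 0% B for 5 min, to 60% B at 15 min, to 100% B at 25 min. Flow 1 mL/min, detection at 220 nm.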

[11] = tested on: Mycobacteroides abscessus; test: Antimycobacterial activity against Mycobacterium abscessus ATCC 19977 assessed as reduction in bacterial growth after 7 days by serial dilution method; type: functional; conditions: ATCC 19977, 168 h, time 7 day; outline: as §1
MONO-MAC-6 = test: Cytostatic activity against human MONO-MAC-6 cells assessed as reduction in cell viability incubated for 24 hrs by MTT assay; type: functional, cell-based; conditions: MONO-MAC-6, 24 h
Outline: (§5)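 MTT viability assay after 24 h exposure of MonoMac6 human monocytic cells or HepG2 human hepatocellular carcinoma cells. Top concentration 200 μM. IC50 taken from dose-response curves as the concentration reducing viability to 50% of maximal.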

HepG2 = test: Cytostatic activity against human HepG2 cells assessed as reduction in cell viability incubated for 24 hrs by MTT assay; type: functional, cell-based; conditions: HepG2, 24 h; outline: as §5
[12] = Selectivity index, ratio of IC50 for cytostatic activity against human MONO-MAC-6 cells to MIC for antimycobacterial activity against Mycobacterium tuberculosis H37Rv ATCC 27294; type: toxicity, cell-based; conditions: read-out: Selectivity Index
Outline: (§6)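 MTT assay on MonoMac6 or HepG2 cells after 24 h exposure, top concentration 200 µM. SI = IC50 (µM)/MIC (µM) against H37Rv from the 4-week Sula medium assay.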

[13] = Selectivity index, ratio of IC50 for cytostatic activity against human HepG2 cells to MIC for antimycobacterial activity against Mycobacterium tuberculosis H37Rv ATCC 27294; type: toxicity, cell-based; conditions: read-out: Selectivity Index; outline: as §6
[14] = Cytotoxicity against mouse bone marrow derived macrophages assessed as reduction in cell viability incubated for 48 hrs by MTT assay; type: toxicity, cell-based, Macrophage
Outline: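 Murine bone marrow-derived macrophages exposed for 48 h, viability by MTT. Highest concentration tested 100 µM. IC50 taken from dose-response curves.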

[15] = Selectivity index, ratio of IC50 for cytotoxicity against mouse bone marrow derived macrophages to MIC for antimycobacterial activity against Mycobacterium tuberculosis H37Rv ATCC 27294; type: toxicity; conditions: read-out: Selectivity Index
Outline: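 Murine bone marrow-derived macrophages exposed for 48 h, top concentration 100 µM. Viability read by MTT and IC50 taken from dose-response curves. SI = IC50/MIC against H37Rv.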

[16] = Stability in rat liver lysosomal homogenate assessed as drug degradation at 50 uM and measured upto 24 hrs by HPLC-MS analysis; type: ADME, subcellular, Lysosome; conditions: tissue homogenate
Outline: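 Conjugates incubated in rat liver lysosomal homogenate. Reaction mixtures sampled at 5 min, 1 h, 2 h, 4 h, 8 h and 24 h and analysed by HPLC-MS (chromatograms and mass spectra) to identify intact conjugate, fragments and cleavage sites.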

[17] = tested on: Mycobacterium tuberculosis; test: Antimycobacterial activity against Mycobacterium tuberculosis H37Rv ATCC 27294 assessed as reduction in bacterial growth after 21 days by serial dilution method; type: functional; conditions: H37Rv ATCC 27294, 504 h, time 21 day
Outline: (§7)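 Broth MIC in Sula semisynthetic medium, pH 6.5; 4-week incubation, with 21-day values […] where indicated. Drug-free inoculated bacteria served as growth control. MIC also expressed as drug content (µg/mL) = MIC (µM) × average SAL molar mass × number of SAL per conjugate / 1000.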

[18] = tested on: Mycobacterium tuberculosis; test: Antimycobacterial activity against Mycobacterium tuberculosis H37Rv ATCC 27294 assessed as reduction in bacterial growth after 28 days by serial dilution method; type: functional; conditions: H37Rv ATCC 27294, 672 h, time 28 day; outline: as §7

| SMILES | Activity [1] | Activity [2] | Activity [3] | Activity [4] | Stability [5] | Stability [6] | Stability [7] | Stability [8] | Stability [9] | Retention_time [10] | MIC [11] | IC50 (MONO-MAC-6) | IC50 (HepG2) | selectivity ratio [12] | selectivity ratio [13] | IC50 at 48 h [14] | selectivity ratio [15] | Stability [16] | MIC [17] | MIC [18] |
| --- | --- | --- | --- | --- | --- | --- | --- | --- | --- | --- | --- | --- | --- | --- | --- | --- | --- | --- | --- | --- |
| C/C(=N\OCC(=O)NCC(=O)N[C@@H](Cc1ccccc1)C(=O)N[C@@H](CC(C)C)C(=O)NCC(=O)N[C@H](C(=O)N[C@@H](CCCCN)C(=O)N1CCC[C@@H]1C(=O)N[C@H](CCCCN)C(=O)NCC(=O)N[C@@H](C(=O)N[C@H](CCCCN)C(=O)N1CCC[C@H]1C(=O)N[C@H](CCCCN)C(=O)NCC(=O)N[C@@H](C(=O)N[C@@H](CCCCN)C(=O)N1CCC[C@@H]1C(=O)N[C@H](CCCCN)C(=O)NCC(=O)N[C@@H](C(=O)N[C@H](CCCCN)C(=O)N1CCC[C@H]1C(=O)N[C@H](CCCCN)C(=O)NCC(N)=O)[C@H](C)O)[C@H](C)O)[C@H](C)O)[C@@H](C)O)c1ccc(NC(=O)c2cc(Br)ccc2O)cc1 | Active | Active | inactive | Active | Stable | Stable |  |  |  |  |  |  |  |  |  |  |  |  |  |  |
| CCCCCCCCCC(=O)NCCCC[C@H](NC(=O)[C@@H]1CCCN1C(=O)[C@H](CCCCN)NC(=O)[C@@H](NC(=O)CO/N=C(\C)c1ccc(NC(=O)c2cc(Br)ccc2O)cc1)[C@@H](C)O)C(=O)NCC(=O)N[C@H](C(=O)N[C@@H](CCCCN)C(=O)N1CCC[C@H]1C(=O)N[C@@H](CCCCN)C(=O)NCC(=O)N[C@H](C(=O)N[C@@H](CCCCN)C(=O)N1CCC[C@H]1C(=O)N[C@@H](CCCCN)C(=O)NCC(=O)N[C@H](C(=O)N[C@@H](CCCCN)C(=O)N1CCC[C@H]1C(=O)N[C@@H](CCCCN)C(=O)NCC(N)=O)[C@@H](C)O)[C@@H](C)O)[C@@H](C)O ({Benzoyl(5-Br-2-OH)}-[X1]TKPK(Decanoyl)GTKPKGTKPKGTKPKG-NH2) | Active | Active | Active | Active |  |  | Stable | Stable | Stable | 16.4 min | 76.7 µM (≈ 200 µg/mL) | 24.9 µM | 113 µM | 0.3 | 1.5 | 71.9 µM | 0.9 | Unstable | 76.7 µM (≈ 200 µg/mL) |  |
| CCCCCCCCCCCCCCCC(=O)NCCCC[C@H](NC(=O)[C@@H]1CCCN1C(=O)[C@H](CCCCN)NC(=O)[C@@H](NC(=O)CO/N=C(\C)c1ccc(NC(=O)c2cc(Br)ccc2O)cc1)[C@@H](C)O)C(=O)NCC(=O)N[C@H](C(=O)N[C@@H](CCCCN)C(=O)N1CCC[C@H]1C(=O)N[C@@H](CCCCN)C(=O)NCC(=O)N[C@H](C(=O)N[C@@H](CCCCN)C(=O)N1CCC[C@H]1C(=O)N[C@@H](CCCCN)C(=O)NCC(=O)N[C@H](C(=O)N[C@@H](CCCCN)C(=O)N1CCC[C@H]1C(=O)N[C@@H](CCCCN)C(=O)NCC(N)=O)[C@@H](C)O)[C@@H](C)O)[C@@H](C)O ({Benzoyl(5-Br-2-OH)}-[X1]TKPK(Palmitoyl)GTKPKGTKPKGTKPKG-NH2) | Active | Active | Active | Active |  |  |  |  |  | 18.4 min | 74.3 µM (≈ 200 µg/mL) | 16.5 µM | 37.6 µM | 0.2 | 0.4 | 20.4 µM | 0.2 | Unstable |  | 92.9 µM (≈ 250 µg/mL) |
| C/C(=N\OCC(=O)N[C@H](C(=O)N[C@@H](CCCCN)C(=O)N1CCC[C@H]1C(=O)N[C@@H](CCCCN)C(=O)NCC(N)=O)[C@@H](C)O)c1ccc(NC(=O)c2cc(Br)ccc2O)cc1 ({Benzoyl(5-Br-2-OH)}-[X1]TKPKG-NH2) | Active | Active | Active | Active |  |  |  |  |  | 15.6 min | 174 µM (≈ 160 µg/mL) | > 200 µM | > 200 µM | > 9.2 | > 9.2 | > 100 µM | 4.6 | Unstable |  | 21.8 µM (≈ 20 µg/mL) |
| C/C(=N\OCC(=O)N[C@H](C(=O)N[C@@H](CCCCN)C(=O)N1CCC[C@H]1C(=O)N[C@@H](CCCCN)C(=O)NCC(=O)N[C@H](C(=O)N[C@@H](CCCCN)C(=O)N1CCC[C@H]1C(=O)N[C@@H](CCCCN)C(=O)NCC(=O)N[C@H](C(=O)N[C@@H](CCCCN)C(=O)N1CCC[C@H]1C(=O)N[C@@H](CCCCN)C(=O)NCC(=O)N[C@H](C(=O)N[C@@H](CCCCN)C(=O)N1CCC[C@H]1C(=O)N[C@@H](CCCCN)C(=O)NCC(N)=O)[C@@H](C)O)[C@@H](C)O)[C@@H](C)O)[C@@H](C)O)c1ccc(NC(=O)c2cc(Br)ccc2O)cc1 ({Benzoyl(5-Br-2-OH)}-[X1]TKPKGTKPKGTKPKGTKPKG-NH2) | Active | Active | Active | Active | Stable | Stable | Stable | Stable | Stable | 14.3 min | 40.8 µM (≈ 100 µg/mL) | > 200 µM | 81.9 µM | > 2.5 | 1 | > 100 µM | 1.2 | Unstable |  | 81.5 µM (≈ 200 µg/mL) |
